Laboratory results taken from ChEMBL document CHEMBL2029293, “Fluorophosphonylated nucleoside derivatives as new series of thymidine phosphorylase multisubstrate inhibitors” (J Med Chem, 2012).

Experiments:
[1] = biological target: Thymidine phosphorylase (Escherichia coli K-12) (UniProt P07650); assay: Inhibition of Escherichia coli thymidine phosphorylase at 100 uM incubated for 20 mins at room temperature followed by 5 mins incubation at 90 degC by HPLC analysis
Summary of the method: (§1)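 Enzyme from E. coli, combined with thymidine and orthophosphate in Tris buffer. Phosphonic acid added at 1 mM or 100 μM. Incubated 20 min at room temperature, then 5 min at 90 °C. Thymidine separated from thymine by HPLC and percent inhibition calculated.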

[2] = biological target: Thymidine phosphorylase (Escherichia coli K-12) (UniProt P07650); assay: Inhibition of Escherichia coli thymidine phosphorylase at 1 mM incubated for 20 mins at room temperature followed by 5 mins incubation at 90 degC by HPLC analysis; summary of the method: as §1
[3] = Inhibition of thymidine phosphorylase
Thymidine phosphorylase = Thymidine phosphorylase (Escherichia coli K-12, UniProt P07650); assay: Competitive inhibition of Escherichia coli thymidine phosphorylase incubated for 20 mins at room temperature followed by 5 mins incubation at 90 degC by Lineweaver-Burk plot analysis
Sequence of Thymidine phosphorylase (P07650 whole entry): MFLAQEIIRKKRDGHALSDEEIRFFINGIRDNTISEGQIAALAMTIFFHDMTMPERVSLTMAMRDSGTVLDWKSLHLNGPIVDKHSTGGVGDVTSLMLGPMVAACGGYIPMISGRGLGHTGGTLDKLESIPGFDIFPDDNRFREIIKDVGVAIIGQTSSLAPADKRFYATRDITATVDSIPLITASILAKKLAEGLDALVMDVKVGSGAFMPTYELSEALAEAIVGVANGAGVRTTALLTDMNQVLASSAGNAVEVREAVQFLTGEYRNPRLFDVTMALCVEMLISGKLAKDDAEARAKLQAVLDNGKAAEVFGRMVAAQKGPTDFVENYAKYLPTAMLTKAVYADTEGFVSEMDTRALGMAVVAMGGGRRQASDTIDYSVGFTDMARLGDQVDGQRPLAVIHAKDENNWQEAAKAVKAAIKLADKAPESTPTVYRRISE

Sequence of Thymidine phosphorylase (Escherichia coli K-12) (P07650 whole entry, looked up): as the sequence (P07650 whole entry) above

SMILES	inhibition [1]	inhibition [2]	Ki [3]	Ki (Thymidine phosphorylase)
Cc1cn(CCCCC(F)(F)P(=O)(O)O)c(=O)[nH]c1=O	15%	68%	–	–
Nc1nc(O)c2ncn(CCCCC(F)(F)P(=O)(O)O)c2n1	34%	74%	–	–
O=c1[nH]c(=O)n(CCCCC(F)(F)P(=O)(O)O)cc1Br	20%	61%	–	–
Cc1cn(C[C@@H](C)OCP(=O)(O)O)c(=O)[nH]c1=O	–	–	2 µM	–
Cc1cn(C[C@@H](CF)OCP(=O)(O)O)c(=O)[nH]c1=O	–	–	2 µM	–
Cc1cn(CCCCCCCCCCCC(F)(F)P(=O)(O)O)c(=O)[nH]c1=O	56%	88%	–	–
Cc1cn(Cc2cn(CCCCC(F)(F)P(=O)(O)O)nn2)c(=O)[nH]c1=O	68%	90%	–	58 µM
O=P(O)(O)CCCCCCCCn1ccc2c(O)nc(O)nc21	–	–	54 µM	54 µM
Cc1cn(CCCSCCCCC(F)(F)P(=O)(O)O)c(=O)[nH]c1=O	43%	90%	–	–
Cc1cn(C[C@@H](CO)OCP(=O)(O)O)c(=O)[nH]c1=O	–	–	2 µM	–
O=P(O)(O)C(F)(F)CCCn1cc(Cn2cnc3c(O)ncnc32)nn1	29%	69%	–	–
Nc1[nH]c(=O)[nH]c(=O)c1Br	71%	100%	–	–
Cc1cn(CCCCCCCCC(F)(F)P(=O)(O)O)c(=O)[nH]c1=O	55%	85%	–	–
N=C1CCCN1Cc1[nH]c(=O)[nH]c(=O)c1Cl [TIPIRACIL]	–	–	0.035 µM	–
Cc1cn(CCCC(F)(F)P(=O)(O)O)c(=O)[nH]c1=O	4%	51%	–	–
Cc1cn(CC(I)CC(F)(F)P(=O)(O)O)c(=O)[nH]c1=O (centres undefined)	52%	95%	–	–

SMILES	inhibition [1]	inhibition [2]	Ki [3]	Ki (Thymidine phosphorylase)
Cc1cn(CCSCCCCC(F)(F)P(=O)(O)O)c(=O)[nH]c1=O	0%	36%	–	–
Cc1cn(CCCCP(=O)(O)O)c(=O)[nH]c1=O	0%	23%	–	–
Cc1cn(CCCCCCCCCC(F)(F)P(=O)(O)O)c(=O)[nH]c1=O	55%	86%	–	–
Cc1cn(Cc2cn(CCCC(F)(F)P(=O)(O)O)nn2)c(=O)[nH]c1=O	36%	79%	–	–
Nc1nc(O)c2ncn(Cc3cn(CCCCC(F)(F)P(=O)(O)O)nn3)c2n1	35%	76%	–	–
O=P(O)(O)C(F)(F)CCCCn1cc(Cn2cnc3c(O)ncnc32)nn1	35%	76%	–	–
O=c1ccn(Cc2cn(CCCCC(F)(F)P(=O)(O)O)nn2)c(=O)[nH]1	22%	79%	–	–
Cc1cn(CCCCCCSCCCCC(F)(F)P(=O)(O)O)c(=O)[nH]c1=O	38%	86%	–	–
Nc1c(Br)c(=O)[nH]c(=O)n1CCCCCCCCP(=O)(O)O	64%	–	142 µM	142 µM
O=P(O)(O)C(F)(F)CCCCn1cnc2c(O)ncnc21	9%	25%	–	–
Nc1nc(O)c2ncn(CCCC(F)(F)P(=O)(O)O)c2n1	4%	25%	–	–
Cc1cn(Cc2cn(CC(F)(F)P(=O)(O)O)nn2)c(=O)[nH]c1=O	9%	29%	–	–
Cc1cn(CCCCSCCCCC(F)(F)P(=O)(O)O)c(=O)[nH]c1=O	40%	78%	–	–
O=c1ccn(CCCCC(F)(F)P(=O)(O)O)c(=O)[nH]1	15%	44%	–	–
Cc1cn(CCCCCCCCP(=O)(O)O)c(=O)[nH]c1=O	15%	–	–	–
